{"source": "ChEMBL document CHEMBL5661984", "about": "“Allosteric ligands for the pharmacologically dark receptors GPR68 and GPR65” (Nature, 2015)", "key": {"[1]": {"target": "T1, G-protein coupled receptor 68 (Homo sapiens, UniProt Q15743)", "T1 sequence (Q15743 whole entry)": "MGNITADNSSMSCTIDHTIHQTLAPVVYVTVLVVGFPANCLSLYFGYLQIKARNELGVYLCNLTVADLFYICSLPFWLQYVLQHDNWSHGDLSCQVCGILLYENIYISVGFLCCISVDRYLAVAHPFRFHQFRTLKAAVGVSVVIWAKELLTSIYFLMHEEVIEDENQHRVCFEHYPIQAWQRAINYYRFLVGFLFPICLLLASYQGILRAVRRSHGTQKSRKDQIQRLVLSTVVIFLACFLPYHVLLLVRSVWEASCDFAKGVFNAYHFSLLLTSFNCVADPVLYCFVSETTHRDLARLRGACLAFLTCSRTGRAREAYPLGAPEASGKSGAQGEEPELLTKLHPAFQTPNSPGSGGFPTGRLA", "experiment": "Positive allosteric modulator activity at HA-tagged GPR68 expressed in human HEK293T cells assessed as activation of PKA at pH 7.4 by immunoblotting analysis", "assay_type": "cell-based", "settings": "filed as positive allosteric modulator", "summary_of_the_method": "(§1)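 HEK293 cells stably expressing N-terminal HA-tagged human GPR68 (vector-only line as control), selected with 250 μg/ml G418. Confluent cells were switched to Hams-F12 at pH 8.0 or 7.4 for 1 h, then given vehicle or 50 μM compound for 10 min. Lysate immunoblots were probed for HA, total VASP, p-p42/p44 and β-actin, read with infrared-fluorophore secondaries.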"}, "[2]": {"target": "T1, G-protein coupled receptor 68", "experiment": "Positive allosteric modulator activity at HA-tagged GPR68 expressed in human HEK293T cells assessed as activation of p42/p44 MAP kinase at pH 7.4 by immunoblotting analysis", "assay_type": "cell-based", "settings": "filed as positive allosteric modulator", "summary_of_the_method": "as §1"}, "[3]": {"target": "T1, G-protein coupled receptor 68", "experiment": "Binding affinity to GPR68 expressed in human HEK293T cells assessed as cAMP production in presence of H+ proton by Split-luciferase based luminescence counter analysis", "assay_type": "cell-based", "settings": "filed as positive allosteric modulator", "summary_of_the_method": "(§2)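 Proton concentration-response of GPR68 (wild type or E160A/K/Q, R189L/M, H269F mutants) in transiently transfected HEK293-T cells. Read-out: GloSensor cAMP, with luciferin loading 90 min at 37°C at pH 8.4. Run with and without increasing modulator concentrations; 20 min at room temperature before luminescence. Proton KA fixed to the proton EC50 without modulator. KB, τA, α, β fitted globally with an operational allosteric model. n=4.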"}, "[4]": {"target": "T1, G-protein coupled receptor 68", "experiment": "Positive allosteric modulator activity at human GPR68 expressed in yeast assessed as Gq-yeast growth stimulation at 10 uM by microplate reader analysis", "settings": "filed as positive allosteric modulator", "summary_of_the_method": "(§3)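 Gq-coupled yeast strain expressing receptor, in SD-His-Ura medium (pH 5.4) with 3-amino-1,2,4-triazole at a level giving moderate ligand-free growth (OD 0.2–0.6). Compound at 10 μM final, in triplicate. Starting OD600 0.02; growth 2–5 days at 30°C, read as OD600. Values are 100 × (well OD600 − plate median), given as % growth stimulation, mean ± SEM of three wells.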"}, "[5]": {"target": "C-X-C chemokine receptor type 4 (Homo sapiens) (UniProt P61073)", "sequence (P61073 whole entry)": "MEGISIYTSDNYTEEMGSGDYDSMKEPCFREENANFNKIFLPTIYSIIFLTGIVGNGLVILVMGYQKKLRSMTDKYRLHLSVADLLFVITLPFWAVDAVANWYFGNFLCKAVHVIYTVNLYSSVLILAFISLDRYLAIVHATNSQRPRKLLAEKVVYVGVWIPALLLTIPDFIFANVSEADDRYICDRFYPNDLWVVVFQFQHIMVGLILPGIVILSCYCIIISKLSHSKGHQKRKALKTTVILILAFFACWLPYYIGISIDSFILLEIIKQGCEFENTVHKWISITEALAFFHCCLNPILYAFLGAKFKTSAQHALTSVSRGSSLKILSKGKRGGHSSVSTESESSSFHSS", "experiment": "Agonist activity against CXCR4 receptor (unknown origin) transfected in human HEK293T cells at 10 uM incubated for 15 mins in presence of CXCL12 by luminescence counter analysis", "assay_type": "functional, cell-based", "summary_of_the_method": "(§4)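 HEK293-T cells transiently transfected with CXCR4 and the GloSensor cAMP reporter, plated in DMEM with 1% dialyzed FBS. Test compound at 10 μM in 20 mM HEPES/HBSS, pH 7.4, 15 min at room temperature. Agonist mode: luciferin (4 mM final) plus 200 nM isoproterenol added, 20 min. Antagonist mode: compound 10 min, then reference agonist at EC80 for 10 min, then luciferin/isoproterenol. Luminescence read. CXCL12 (1 or 3 μM) is the agonist control and AMD3100 (10 μM) the antagonist control. n=2.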"}, "[6]": {"target": "G-prodeshotein coupled receptor 4 (Homo sapiens) (UniProt P46093)", "sequence (P46093 whole entry, looked up)": "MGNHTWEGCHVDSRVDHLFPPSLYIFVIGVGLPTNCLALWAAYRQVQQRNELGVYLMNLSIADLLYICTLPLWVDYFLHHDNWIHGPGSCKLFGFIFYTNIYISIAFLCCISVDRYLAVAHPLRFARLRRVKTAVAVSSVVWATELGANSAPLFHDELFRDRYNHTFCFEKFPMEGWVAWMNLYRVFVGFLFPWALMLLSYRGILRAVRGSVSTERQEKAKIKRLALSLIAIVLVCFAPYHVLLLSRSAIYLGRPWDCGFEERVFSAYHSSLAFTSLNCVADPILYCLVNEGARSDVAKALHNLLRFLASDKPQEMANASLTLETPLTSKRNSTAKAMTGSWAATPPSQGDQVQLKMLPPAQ", "experiment": "Positive allosteric modulator activity at human GPR4 expressed in yeast assessed as Gq-yeast growth stimulation at 10 uM by microplate reader analysis", "summary_of_the_method": "as §3"}, "[7]": {"target": "C-X-C chemokine receptor type 4 (Homo sapiens) (UniProt P61073)", "experiment": "Antagonist activity against CXCR4 receptor (unknown origin) transfected in human HEK293T cells at 10 uM incubated for 15 mins in presence of AMD3100 by luminescence counter analysis", "assay_type": "functional, cell-based", "summary_of_the_method": "as §4"}, "[8]": {"target": "T2, G-protein coupled receptor 65 (Homo sapiens, UniProt Q8IYL9)", "T2 sequence (Q8IYL9 whole entry)": "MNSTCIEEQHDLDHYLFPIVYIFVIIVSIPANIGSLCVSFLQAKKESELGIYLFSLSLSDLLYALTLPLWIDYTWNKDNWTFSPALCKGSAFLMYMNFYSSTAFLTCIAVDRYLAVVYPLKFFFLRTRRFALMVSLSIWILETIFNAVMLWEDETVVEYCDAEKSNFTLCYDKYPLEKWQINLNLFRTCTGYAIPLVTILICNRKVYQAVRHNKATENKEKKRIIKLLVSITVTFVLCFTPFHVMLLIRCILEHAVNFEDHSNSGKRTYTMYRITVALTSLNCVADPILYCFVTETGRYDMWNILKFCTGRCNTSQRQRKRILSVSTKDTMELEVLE", "experiment": "Positive allosteric modulator activity at human GPR65 expressed in yeast assessed as Gq-yeast growth stimulation at 10 uM by microplate reader analysis", "summary_of_the_method": "as §3"}, "[9]": {"target": "T1, G-protein coupled receptor 68", "experiment": "Positive allosteric modulator activity at GPR68 expressed in human HEK293T cells assessed as cAMP production in presence of H+ proton by Split-luciferase based luminescence counter analysis (reference value: 26.4 to 43.8 %)", "assay_type": "functional, cell-based", "settings": "filed as positive allosteric modulator", "summary_of_the_method": "as §2"}, "[10]": {"target": "T1, G-protein coupled receptor 68", "experiment": "Positive allosteric modulator activity at GPR68 expressed in human HEK293T cells assessed as cAMP production in presence of H+ proton by Split-luciferase based luminescence counter analysis (reference value: 6.53 to 6.72)", "assay_type": "functional, cell-based"}, "[11]": {"target": "T2, G-protein coupled receptor 65", "experiment": "Antagonist activity against GPR65 (unknown origin) transfected in human HEK293T cells incubated for 15 mins by luminescence counter analysis", "assay_type": "functional, cell-based", "settings": "filed as antagonist", "summary_of_the_method": "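GloSensor split-luciferase cAMP assay. HEK293-T cells transiently co-transfected with GPR65 (wild type or the D153A, R187L, F242A or Y272A mutant) and GloSensor 7A reporter. Cells plated in DMEM with 1% dialyzed FBS for at least 6 h, then loaded with luciferin (4 mM, in drug buffer pH 8.4) for 90 min at 37°C. Compounds added at set pH in HBSS with 10 mM HEPES/10 mM MES, with TAPS for higher pH. Luminescence read after about 20 min at room temperature. Data normalized to buffer basal and fitted to a 4-parameter logistic.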"}}, "note": "The source made the active and inactive calls. No cut-off for these calls is given here."}
{"smiles": "O=C1Nc2ccc(Cl)cc2C(c2ccccc2Cl)=NC1O", "note": "(configuration not stated)", "values": [{"measurement": "Activity", "setting": "[1]", "value": "Active"}, {"measurement": "Activity", "setting": "[2]", "value": "Active"}, {"measurement": "pKb", "setting": "[3]", "value": 5.92}, {"measurement": "Activity", "setting": "[4]", "value": 2}, {"measurement": "Activity", "setting": "[5]", "value": "inactive"}, {"measurement": "Activity", "setting": "[6]", "value": "inactive"}, {"measurement": "Activity", "setting": "[7]", "value": "inactive"}, {"measurement": "Activity", "setting": "[8]", "value": "inactive"}]}
{"smiles": "Nc1nc(NCc2cccc(F)c2)nc(-c2ccc(F)c(F)c2CO)n1", "values": [{"measurement": "pKb", "setting": "[3]", "value": 4.01}]}
{"smiles": "Nc1nc(NCc2ccccc2F)nc(-c2cc(F)c(F)cc2N)n1", "values": [{"measurement": "pKb", "setting": "[3]", "value": 4.93}]}
{"smiles": "O=C1N[C@H](c2cccc([N+](=O)[O-])c2)c2c(-c3ccco3)n[nH]c21", "values": [{"measurement": "Emax", "setting": "[9]", "value": 60.3, "unit": "%"}, {"measurement": "pKb", "setting": "[3]", "value": 4.42}, {"measurement": "EC50", "setting": "[10]", "value": 107, "unit": "nM"}]}
{"smiles": "O=C(Nc1nc(-c2ccc3c(c2)OCCO3)cs1)c1csnn1", "values": [{"measurement": "Activity", "setting": "[11]", "value": "Active"}]}
{"smiles": "COc1cc([C@H]2NC(=O)c3[nH]nc(-c4ccco4)c32)ccc1O", "values": [{"measurement": "Emax", "setting": "[9]", "value": 46.9, "unit": "%"}, {"measurement": "pKb", "setting": "[3]", "value": 5.17}, {"measurement": "EC50", "setting": "[10]", "value": 158, "unit": "nM"}]}
{"smiles": "Nc1nc(NCc2ccccc2)nc(-c2ccc(F)c(F)c2CO)n1", "values": [{"measurement": "pKb", "setting": "[3]", "value": 3.84}]}
{"smiles": "CCCCNc1c(C(=O)OCC)c(C)nc2c1cnn2CC", "values": [{"measurement": "pKb", "setting": "[3]", "value": 5.2}]}
{"smiles": "Nc1nc(NCc2ccccc2)nc(-c2ccccc2N)n1", "values": [{"measurement": "Emax", "setting": "[9]", "value": 50.2, "unit": "%"}, {"measurement": "pKb", "setting": "[3]", "value": 5.22}, {"measurement": "EC50", "setting": "[10]", "value": 63.1, "unit": "nM"}]}
{"smiles": "Nc1nc(NCc2ccccc2)nc(-c2ccc(F)c(F)c2)n1", "values": [{"measurement": "Emax", "setting": "[9]", "value": 68.8, "unit": "%"}, {"measurement": "pKb", "setting": "[3]", "value": 5.69}, {"measurement": "EC50", "setting": "[10]", "value": 91.2, "unit": "nM"}]}
{"smiles": "Nc1nc(NCc2cccc(F)c2)nc(-c2ccc(F)cc2N)n1", "values": [{"measurement": "pKb", "setting": "[3]", "value": 3.68}]}
{"smiles": "Nc1nc(NCCCc2ccccc2)nc(-c2ccccc2CO)n1", "values": [{"measurement": "pKb", "setting": "[3]", "value": 5.75}]}
{"smiles": "Nc1nc(NCCCCc2ccccc2)nc(-c2ccccc2CO)n1", "values": [{"measurement": "pKb", "setting": "[3]", "value": 5.82}]}
{"smiles": "OC1CCC(Nc2nc(-c3ccccc3)nc3[nH]ccc23)CC1", "note": "(configuration not stated)", "values": [{"measurement": "pKb", "setting": "[3]", "value": 6.2}]}
{"smiles": "Nc1nc(-c2ccc(Cl)c(Cl)c2)c(-c2ccncc2)s1", "values": [{"measurement": "pKb", "setting": "[3]", "value": 7.51}]}
{"smiles": "Nc1nc(NCc2cccc(F)c2)nc(-c2cc(F)c(F)cc2N)n1", "values": [{"measurement": "pKb", "setting": "[3]", "value": 4.66}]}
{"smiles": "Nc1nc(NCCc2ccccc2)nc(-c2ccccc2CO)n1", "values": [{"measurement": "pKb", "setting": "[3]", "value": 5.43}]}
